PMC9051311 (RSC Advances, 2020)
No end group written: not given here.

Assays:
[1] = biological target: T1, ACE (E.C. 3.4.15.1) from the lungs of rabbits (Oryctolagus cuniculus, UniProt P12822); test: ACE inhibitory; assay type: biochemical, rabbit
T1 sequence (P12822 34-1310): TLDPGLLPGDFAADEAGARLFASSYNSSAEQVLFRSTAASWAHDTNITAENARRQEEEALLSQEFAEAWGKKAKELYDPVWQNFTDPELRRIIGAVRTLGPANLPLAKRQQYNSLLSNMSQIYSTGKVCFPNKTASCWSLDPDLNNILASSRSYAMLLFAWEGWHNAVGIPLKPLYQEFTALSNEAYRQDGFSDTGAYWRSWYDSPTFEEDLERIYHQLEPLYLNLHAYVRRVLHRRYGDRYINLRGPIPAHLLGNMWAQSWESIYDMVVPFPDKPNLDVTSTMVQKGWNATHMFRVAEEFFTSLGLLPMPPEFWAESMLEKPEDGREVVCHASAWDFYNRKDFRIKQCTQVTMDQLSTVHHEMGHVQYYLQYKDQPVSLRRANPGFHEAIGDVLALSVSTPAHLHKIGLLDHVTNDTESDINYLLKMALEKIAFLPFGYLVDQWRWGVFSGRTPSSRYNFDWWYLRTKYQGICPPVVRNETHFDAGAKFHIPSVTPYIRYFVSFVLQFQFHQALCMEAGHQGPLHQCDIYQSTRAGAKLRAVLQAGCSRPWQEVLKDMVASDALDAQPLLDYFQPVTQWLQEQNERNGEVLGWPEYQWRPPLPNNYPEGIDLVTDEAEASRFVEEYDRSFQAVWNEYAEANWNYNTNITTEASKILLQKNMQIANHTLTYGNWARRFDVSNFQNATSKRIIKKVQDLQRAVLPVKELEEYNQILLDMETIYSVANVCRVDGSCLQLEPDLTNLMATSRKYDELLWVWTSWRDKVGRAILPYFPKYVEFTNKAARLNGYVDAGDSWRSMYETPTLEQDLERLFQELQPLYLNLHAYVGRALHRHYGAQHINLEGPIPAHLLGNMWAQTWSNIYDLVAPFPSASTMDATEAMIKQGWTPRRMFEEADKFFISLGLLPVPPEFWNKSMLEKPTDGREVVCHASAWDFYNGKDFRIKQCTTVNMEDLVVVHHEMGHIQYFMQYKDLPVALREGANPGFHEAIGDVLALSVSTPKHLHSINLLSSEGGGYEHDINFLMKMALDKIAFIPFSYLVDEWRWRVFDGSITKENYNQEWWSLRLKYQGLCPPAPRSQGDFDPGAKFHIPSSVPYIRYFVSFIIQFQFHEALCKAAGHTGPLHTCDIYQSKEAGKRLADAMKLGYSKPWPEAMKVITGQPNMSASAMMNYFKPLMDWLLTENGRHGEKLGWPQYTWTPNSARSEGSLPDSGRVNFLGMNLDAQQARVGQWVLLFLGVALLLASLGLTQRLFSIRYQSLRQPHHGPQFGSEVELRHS
Summary of the method: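 Rabbit-lung ACE (solution at 25 mU mL−1) pre-incubated with sample for 10 min at 37 °C, then 30 min at 37 °C with HHL (10 mM solution in PBS). Stopped with 1 M HCl. Hippuric acid extracted into ethyl acetate, dried under vacuum, redissolved in water and read at A250 against a hippuric acid standard curve. Captopril positive control. % inhibition corrected for blanks; IC50 by non-linear regression; triplicate.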

[2] = Observed solubility of the peptide in water; assay type: physicochemical

| Sequence | IC50 [1] [µM] | solubility [2] [µg/mL] |
| --- | --- | --- |
| ETSGMKPTEL [ETSGMKPTEL, Glu–Thr–Ser–Gly–Met–Lys–Pro–Thr–Glu–Leu] | 2.15 ± 0.016 | – |
| ISSMGILVCL [ISSMGILVCL, Ile–Ser–Ser–Met–Gly–Ile–Leu–Val–Cys–Leu] | 3.88 ± 0.004 | ≥ 5000 |
